How the values were obtained:
[1] = Selectivity is ratio of efficacy of alpha-2A to that of alpha1A adrenoceptor; format: functional
[2] = target: Alpha adrenergic receptor 1A and 1B (Rattus norvegicus) (UniProt P15823+P43140); experiment: Selectivity is ratio of pKi (binding affinity) of alpha-1B receptor to that of alpha-1A receptor.; format: protein assay
[3] = target: T1, Alpha-1A adrenergic receptor (Oryctolagus cuniculus) (UniProt O02824); experiment: Efficacy relative to phenylephrine (PE) to constrict tissue containing the alpha-1A adrenergic receptor in rabbit urethra; format: functional, tissue-based
T1 sequence (whole entry): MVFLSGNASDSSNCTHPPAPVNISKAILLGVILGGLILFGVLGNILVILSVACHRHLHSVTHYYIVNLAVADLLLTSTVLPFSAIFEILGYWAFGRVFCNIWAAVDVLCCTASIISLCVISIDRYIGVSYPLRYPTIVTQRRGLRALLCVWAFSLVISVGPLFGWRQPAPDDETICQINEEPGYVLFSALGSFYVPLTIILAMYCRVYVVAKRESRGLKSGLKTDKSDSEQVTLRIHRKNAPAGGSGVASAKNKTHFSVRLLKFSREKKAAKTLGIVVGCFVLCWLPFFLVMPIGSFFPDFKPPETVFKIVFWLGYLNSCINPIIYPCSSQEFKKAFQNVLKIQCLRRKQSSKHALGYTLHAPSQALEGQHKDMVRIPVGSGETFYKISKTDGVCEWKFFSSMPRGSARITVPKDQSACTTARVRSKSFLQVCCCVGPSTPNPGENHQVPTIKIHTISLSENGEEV
In short: (§1)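 α1-agonist dose–response curves in isolated tissue: rabbit urethra (α1A), rat spleen (α1B), rat aorta (α1D). Agonist potency and efficacy read from the concentration–response curves.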

[4] = target: T2, Alpha-2A adrenergic receptor (Rattus norvegicus) (UniProt P22909); experiment: Functional agonism to constrict tissue containing alpha-2A adrenergic receptor in rat prostatic vas deferens; format: tissue-based
T2 sequence (whole entry): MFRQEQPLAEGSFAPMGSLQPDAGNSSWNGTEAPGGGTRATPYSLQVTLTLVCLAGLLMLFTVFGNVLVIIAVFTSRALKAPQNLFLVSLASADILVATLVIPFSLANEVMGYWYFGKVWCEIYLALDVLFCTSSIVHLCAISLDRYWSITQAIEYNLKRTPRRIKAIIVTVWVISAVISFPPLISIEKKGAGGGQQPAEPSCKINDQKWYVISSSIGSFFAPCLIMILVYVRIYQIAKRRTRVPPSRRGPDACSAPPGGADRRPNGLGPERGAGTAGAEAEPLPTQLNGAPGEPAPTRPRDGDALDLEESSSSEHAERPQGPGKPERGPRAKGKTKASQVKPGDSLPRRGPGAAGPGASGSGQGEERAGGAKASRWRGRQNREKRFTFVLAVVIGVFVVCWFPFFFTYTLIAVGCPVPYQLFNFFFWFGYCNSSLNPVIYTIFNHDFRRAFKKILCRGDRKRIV

[5] = target: T3, Alpha-2B adrenergic receptor (Rattus norvegicus, UniProt P19328); experiment: In vitro binding affinity towards alpha-2B adrenergic receptor of rat neonatal lung in radioligand binding assay
T3 sequence (P19328 whole entry): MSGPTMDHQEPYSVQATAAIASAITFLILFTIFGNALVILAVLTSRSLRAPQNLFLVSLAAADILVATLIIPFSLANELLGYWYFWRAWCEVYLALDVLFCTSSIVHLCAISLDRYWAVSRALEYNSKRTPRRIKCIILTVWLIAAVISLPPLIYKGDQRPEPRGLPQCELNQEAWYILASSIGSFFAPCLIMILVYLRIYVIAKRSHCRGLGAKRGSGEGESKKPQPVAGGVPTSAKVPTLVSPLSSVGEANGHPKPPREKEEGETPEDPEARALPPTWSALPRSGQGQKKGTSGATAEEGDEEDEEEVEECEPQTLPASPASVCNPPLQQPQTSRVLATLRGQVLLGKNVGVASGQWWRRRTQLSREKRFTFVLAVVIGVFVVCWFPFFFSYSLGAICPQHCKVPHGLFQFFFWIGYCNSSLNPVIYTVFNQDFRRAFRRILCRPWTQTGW

Canis familiaris [6] = organism: Canis familiaris; experiment: Ratio of MAP ED delta20 to that of IUP ED delta5
[7] = target: T1, Alpha-1A adrenergic receptor (Oryctolagus cuniculus); experiment: Functional agonism of the compounds to constrict tissue containing the alpha-1A adrenergic receptor in rabbit urethra; format: tissue-based; in short: as §1
Canis familiaris [8] = experiment: Uroselectivity was determined by measuring effective dose required for 20 mmHg increase of mean arterial pressure (MAP) in vivo in dog; format: functional, Canis lupus familiaris, Artery
In short: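 Dog model recording intraurethral pressure (IUP) and mean arterial pressure (MAP) simultaneously. Increasing iv doses given, maximal effect of each dose taken. Doses giving a 5 mmHg rise in IUP (ED Δ5) or 20 mmHg rise in MAP (ED Δ20) were calculated, in nmol/kg ± SEM, n ≥ 4 (2 or 3 where footnoted).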

[9] = target: T4, Alpha-1B adrenergic receptor (Mesocricetus auratus, UniProt P18841); experiment: In vitro binding affinity towards alpha-1B adrenergic receptor of hamster clone in radioligand binding assay; format: single protein
T4 sequence (P18841 whole entry): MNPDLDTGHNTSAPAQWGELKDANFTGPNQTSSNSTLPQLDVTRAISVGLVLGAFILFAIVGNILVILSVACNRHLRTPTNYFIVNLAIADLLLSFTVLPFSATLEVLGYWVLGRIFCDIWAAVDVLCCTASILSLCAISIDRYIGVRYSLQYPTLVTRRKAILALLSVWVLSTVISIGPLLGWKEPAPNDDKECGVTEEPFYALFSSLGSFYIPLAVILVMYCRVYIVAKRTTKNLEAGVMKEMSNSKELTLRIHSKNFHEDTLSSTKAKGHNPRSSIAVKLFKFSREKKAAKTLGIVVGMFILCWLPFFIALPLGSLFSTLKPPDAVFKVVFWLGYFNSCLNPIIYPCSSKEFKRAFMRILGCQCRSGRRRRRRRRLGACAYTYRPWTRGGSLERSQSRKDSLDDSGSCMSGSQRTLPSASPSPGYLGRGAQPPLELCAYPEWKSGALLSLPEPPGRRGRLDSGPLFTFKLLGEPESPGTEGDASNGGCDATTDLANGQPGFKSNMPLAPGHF
In short: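 Radioligand binding at α1 subtypes: α1A from rat submaxillary gland, α1B hamster clone, α1D rat clone. Run essentially per an earlier method.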

Sequence of Alpha adrenergic receptor 1A and 1B (Rattus norvegicus) (P15823 whole entry, looked up): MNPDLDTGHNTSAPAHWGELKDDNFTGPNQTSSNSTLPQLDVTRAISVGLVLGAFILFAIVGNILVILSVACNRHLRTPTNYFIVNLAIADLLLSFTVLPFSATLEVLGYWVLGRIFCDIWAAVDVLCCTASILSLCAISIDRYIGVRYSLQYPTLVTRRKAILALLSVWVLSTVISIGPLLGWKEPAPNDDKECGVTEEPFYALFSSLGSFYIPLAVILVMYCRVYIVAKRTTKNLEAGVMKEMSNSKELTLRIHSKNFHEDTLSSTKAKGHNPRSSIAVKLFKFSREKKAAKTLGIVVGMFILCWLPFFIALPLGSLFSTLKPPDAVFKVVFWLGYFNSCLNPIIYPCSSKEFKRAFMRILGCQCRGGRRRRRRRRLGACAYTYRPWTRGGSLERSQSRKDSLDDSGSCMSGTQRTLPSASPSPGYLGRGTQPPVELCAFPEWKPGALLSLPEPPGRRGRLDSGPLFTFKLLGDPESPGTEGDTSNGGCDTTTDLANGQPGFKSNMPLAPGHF
Sequence of Alpha adrenergic receptor 1A and 1B (Rattus norvegicus) (P43140 whole entry, looked up): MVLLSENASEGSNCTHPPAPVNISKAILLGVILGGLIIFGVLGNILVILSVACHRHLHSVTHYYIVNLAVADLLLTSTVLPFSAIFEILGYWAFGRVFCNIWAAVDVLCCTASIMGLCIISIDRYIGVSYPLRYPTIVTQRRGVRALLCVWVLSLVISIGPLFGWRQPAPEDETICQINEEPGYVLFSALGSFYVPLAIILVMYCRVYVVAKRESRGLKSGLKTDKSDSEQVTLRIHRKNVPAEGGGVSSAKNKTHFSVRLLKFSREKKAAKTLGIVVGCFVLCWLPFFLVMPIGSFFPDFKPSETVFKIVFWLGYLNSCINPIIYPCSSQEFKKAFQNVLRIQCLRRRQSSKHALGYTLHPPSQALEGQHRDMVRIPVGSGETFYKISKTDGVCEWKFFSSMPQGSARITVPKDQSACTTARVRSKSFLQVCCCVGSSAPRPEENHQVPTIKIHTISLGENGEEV

For `COc1ccc(OC)c(C(O)CN)c1` (stereo not drawn) [DESGLYMIDODRINE], which Selectivity [1] is on record?
The Selectivity was 0.001.

What about the Selectivity [2] of the same molecule?
The Selectivity was 3.

And the Efficacy [3]?
The Efficacy was 133%.

What about the pD2 [4] of the same molecule?
The pD2 was 8.23.

And the Ki [5]?
The Ki was 1860 nM.

And the Ratio (Canis familiaris [6])?
Its Ratio is 1.3.

And the pD2 [7]?
Its pD2 is 5.15.

And the “ED delta20” value (Canis familiaris [8])?
The value was 250 nM/kg.

For `O=S(=O)(CC(F)(F)F)Nc1cccc2c1CCCC2c1c[nH]cn1` (single isomer, unassigned; (+)), which Ki [9] is on record?
The Ki was greater than 10000 nM.

And the Selectivity [1]?
The Selectivity was 0.14.

What about the Selectivity [2] of the same molecule?
Its Selectivity is greater than 80.

What about the Efficacy [3] of the same molecule?
The Efficacy was 52%.

What about the pD2 [4] of the same molecule?
The pD2 was 6.59.

What about the Ki [5] of the same molecule?
The Ki was greater than 10000 nM.

And the Ratio (Canis familiaris [6])?
The Ratio was 3.

And the pD2 [7]?
The pD2 was 5.73.

And the “ED delta20” value (Canis familiaris [8])?
Its value is 450 nM/kg.

What does the source list for `CC(N)C(O)c1ccccc1` (stereo not drawn) [PHENYLPROPANOLAMINE]?
Ki [9]: 9550 nM; Selectivity [1]: 0.03; Selectivity [2]: 1; Efficacy [3]: 68%; Ki [5]: 263 nM; Ratio (Canis familiaris [6]): 0.4; pD2 [7]: 3.63; ED delta20 (Canis familiaris [8]): 330 nM/kg

What does the source list for `CN(c1cccc2c1CCCC2c1c[nH]cn1)S(C)(=O)=O` (stereo not drawn)?
Ki [9]: > 10000 nM; Selectivity [1]: 0.12; Selectivity [2]: > 50; Efficacy [3]: 79%; pD2 [4]: 7.08; Ki [5]: 912 nM; Ratio (Canis familiaris [6]): 2.5; pD2 [7]: 6.16; ED delta20 (Canis familiaris [8]): 225.3 nM/kg

What does the source list for `O=C(Nc1cccc2c1CCCC2c1c[nH]cn1)C(F)(F)F` (stereo not drawn)?
Ki [9]: > 10000 nM; Selectivity [1]: 0.1; Selectivity [2]: 60; Efficacy [3]: 118%; pD2 [4]: 7.14; Ki [5]: 661 nM; Ratio (Canis familiaris [6]): 1.1; pD2 [7]: 6.28; ED delta20 (Canis familiaris [8]): 216 nM/kg

Reference: ChEMBL document CHEMBL1148329, “Synthesis and structure-activity studies on N-[5-(1H-imidazol-4-yl)-5,6,7,8-tetrahydro-1-naphthalenyl]methanesulfonamide, an imidazole-containing alpha(1A)-adrenoceptor agonist” (J Med Chem, 2004)
